# In ChEMBL document CHEMBL3525926, “CYP2C9-mediated metabolic activation of losartan detected by a highly sensitive cell-based screening assay” (Drug Metab Dispos, 2011):
# Experiments:
# Type in all cases: ADME, cell-based
# Conditions in all cases: hepg2, 24 h
# [1] = biological target: T1, Cytochrome P450 2C9 (Homo sapiens, UniProt P11712); assay: Metabolic activation assessed as CYP2C9 activation-induced cytotoxicity in human HepG2 cells transfected with human AdCYP2C9 at MOI 10 for 2 days in presence of siNrf2 at 25 to 100 uM after 24 hrs by WST-8 assay
# [2] = biological target: T1, Cytochrome P450 2C9; assay: Metabolic activation assessed as CYP2C9 activation-induced cytotoxicity in human HepG2 cells transfected with human AdCYP2C9 at MOI 10 for 2 days in presence of siNrf2 at 100 uM after 24 hrs by WST-8 assay
# Outline: (§1)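 HepG2 cells reverse-transfected with 10 nM siNrf2 at seeding (1.0×10^4 cells/well), incubated 24 h, then infected with CYP2C9-expressing adenovirus (AdGFP as control) at MOI 10 for 2 days in 5% FBS medium. Drugs added for 24 h. Viability read by WST-8 (absorbance 450 nm) or CellTiter-Glo ATP luminescence. Expressed as % of untreated cells; means ± S.D., n = 3; two-tailed t test versus AdGFP cells.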
# [3] = biological target: T1, Cytochrome P450 2C9; assay: Metabolic activation assessed as CYP2C9 activation-induced cytotoxicity in human HepG2 cells transfected with human AdCYP2C9 at MOI 10 for 2 days in presence of siNrf2 at 50 to 200 uM after 24 hrs by WST-8 assay; outline: as §1
# [4] = biological target: T1, Cytochrome P450 2C9; assay: Metabolic activation assessed as CYP2C9 activation-induced cytotoxicity in human HepG2 cells transfected with human AdCYP2C9 at MOI 10 for 2 days in presence of siScramble at 25 to 100 uM after 24 hrs by ATP assay
# Outline: (§2)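 HepG2 cells reverse-transfected with 10 nM scrambled control siRNA at seeding (1.0×10^4 cells/well), then after 24 h infected with CYP2C9-expressing adenovirus (AdGFP control) at MOI 10 for 2 days. Drugs added for 24 h. Viability by CellTiter-Glo ATP luminescence, as % of untreated cells; means ± S.D., n = 3; two-tailed t test versus AdGFP cells.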
# [5] = biological target: T1, Cytochrome P450 2C9; assay: Metabolic activation assessed as CYP2C9 activation-induced cytotoxicity in human HepG2 cells transfected with human AdCYP2C9 at MOI 10 for 2 days in presence of siNrf2 at 25 to 75 uM after 24 hrs by WST-8 assay; outline: as §1
# [6] = biological target: T1, Cytochrome P450 2C9; assay: Metabolic activation assessed as CYP2C9 activation-induced cytotoxicity in human HepG2 cells transfected with human AdCYP2C9 at MOI 10 for 2 days in presence of siNrf2 at 50 to 200 uM after 24 hrs by ATP assay; outline: as §1
# [7] = biological target: T1, Cytochrome P450 2C9; assay: Metabolic activation assessed as CYP2C9 activation-induced cytotoxicity in human HepG2 cells transfected with human AdCYP2C9 at MOI 10 for 2 days in presence of siScramble at 50 to 200 uM after 24 hrs by ATP assay; outline: as §2
# [8] = biological target: T1, Cytochrome P450 2C9; assay: Metabolic activation assessed as CYP2C9 activation-induced cytotoxicity in human HepG2 cells transfected with human AdCYP2C9 at MOI 10 for 2 days in presence of siNrf2 at 100 to 200 uM after 24 hrs by WST-8 assay; outline: as §1
# T1 sequence (P11712 whole entry): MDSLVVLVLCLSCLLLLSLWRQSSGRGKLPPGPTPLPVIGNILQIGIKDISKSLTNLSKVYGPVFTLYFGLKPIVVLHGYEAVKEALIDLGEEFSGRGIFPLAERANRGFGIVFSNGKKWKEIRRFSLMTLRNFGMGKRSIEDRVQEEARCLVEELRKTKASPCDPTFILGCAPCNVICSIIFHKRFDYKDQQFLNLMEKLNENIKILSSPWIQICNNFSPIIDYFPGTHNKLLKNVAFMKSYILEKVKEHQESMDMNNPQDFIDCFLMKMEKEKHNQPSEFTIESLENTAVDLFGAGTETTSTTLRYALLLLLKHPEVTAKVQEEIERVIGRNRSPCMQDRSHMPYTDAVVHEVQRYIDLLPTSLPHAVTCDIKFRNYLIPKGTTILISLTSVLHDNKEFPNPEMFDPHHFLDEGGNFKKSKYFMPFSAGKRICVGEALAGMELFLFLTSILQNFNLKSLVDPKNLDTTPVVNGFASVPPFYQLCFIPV
compound,measurement,setting,value
CCCCc1nc(Cl)c(C(=O)O)n1Cc1ccc(-c2ccccc2-c2nn[nH]n2)cc1 [CARBOXYLIC ACID METABOLITE],Activity,[1],Non-toxic
CC(C)n1c(/C=C/C(O)CC(O)CC(=O)O)c(-c2ccc(F)cc2)c2ccccc21 (stereo not drawn) [FLUVASTATIN],Activity,[2],Toxic
same,Activity,[3],Non-toxic
CCCCc1nc(Cl)c(CO)n1Cc1ccc(-c2ccccc2-c2nn[nH]n2)cc1 [LOSARTAN],Activity,[1],Toxic
same,Activity,[4],Non-toxic
CCCCc1nc(Cl)c(C=O)n1Cc1ccc(-c2ccccc2-c2nn[nH]n2)cc1,Activity,[1],Non-toxic
CC(C)C(=O)Nc1ccc([N+](=O)[O-])c(C(F)(F)F)c1 [FLUTAMIDE],Activity,[5],Non-toxic
O=C(O)COc1ccc(C(=O)c2cccs2)c(Cl)c1Cl [TICRYNAFEN],Activity,[6],Toxic
same,Activity,[7],Non-toxic
same,Activity,[8],Toxic
CN(C/C=C/C#CC(C)(C)C)Cc1cccc2ccccc12 [TERBINAFINE],Activity,[1],Toxic
same,Activity,[4],Toxic
CCCCc1ncc(/C=C(\Cc2cccs2)C(=O)O)n1Cc1ccc(C(=O)O)cc1 [EPROSARTAN],Activity,[1],Toxic
CCCc1nc2c(C)cc(-c3nc4ccccc4n3C)cc2n1Cc1ccc(-c2ccccc2C(=O)O)cc1 [TELMISARTAN],Activity,[1],Toxic
CCCCC(=O)N(Cc1ccc(-c2ccccc2-c2nnn[nH]2)cc1)[C@H](C(=O)O)C(C)C [VALSARTAN],Activity,[1],Toxic
CCCC(CCC)C(=O)O [VALPROIC ACID],Activity,[3],Non-toxic
Cc1ccc(-c2nc3ccc(C)cn3c2CC(=O)N(C)C)cc1 [ZOLPIDEM],Activity,[1],Toxic
CCCCC1=NC2(CCCC2)C(=O)N1Cc1ccc(-c2ccccc2-c2nnn[nH]2)cc1 [IRBESARTAN],Activity,[1],Toxic
